Screening data deposited in PubChem by Sanford-Burnham Center for Chemical Genomics.
Shown are actives, neighbours in structure and some others; about 0.72% of the full set was active somewhere.
bIAP activator: intestinal alkaline phosphatase (bovine) activation; purified bovine IAP, CDP-star luminescence, 30 min; hits give high values; fold of DMSO-control signal, blank-subtracted; 0.17% of 200,000 active; AID 1016; activation factor at 20 µM;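 active = activation factor of 2 or more at 20 µM, a signal rise over negative controls twice the positive control's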
mIAP activ: increases mouse intestinal alkaline phosphatase activity; activation factor at 10 µM; AID 2805; muIAP, CDP-Star luminescence, 30 min; hits give high values; 1 = vehicle-only enzyme signal, 0 = enzyme-free wells; 0.24% of 330,000 active;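 active = activation factor of at least 2 at 20 µM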
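Assay system: mouse IAP enzyme / Compound: DMSO-dissolved test compounds / Timing: 30 min, room temperature / Measured by: luminescence from enzymatic CDP-Star hydrolysis / Control set: DMSO-only wells, enzyme-free buffer wells as negative control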
hIAP block: human IAP inhibition; purified IAP, CDP-Star luminescence, 30 min; inhibition, % at 10 µM; 0.12% of 330,000 active; AID 2544;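 active = inhibition reaching a set limit with compound at 10 µM in the primary screen, cut at about 35% in these data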;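 also: plate controls were DMSO wells with enzyme for no effect and no-enzyme buffer wells for full effect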
Target sequence (P09923 whole entry, looked up): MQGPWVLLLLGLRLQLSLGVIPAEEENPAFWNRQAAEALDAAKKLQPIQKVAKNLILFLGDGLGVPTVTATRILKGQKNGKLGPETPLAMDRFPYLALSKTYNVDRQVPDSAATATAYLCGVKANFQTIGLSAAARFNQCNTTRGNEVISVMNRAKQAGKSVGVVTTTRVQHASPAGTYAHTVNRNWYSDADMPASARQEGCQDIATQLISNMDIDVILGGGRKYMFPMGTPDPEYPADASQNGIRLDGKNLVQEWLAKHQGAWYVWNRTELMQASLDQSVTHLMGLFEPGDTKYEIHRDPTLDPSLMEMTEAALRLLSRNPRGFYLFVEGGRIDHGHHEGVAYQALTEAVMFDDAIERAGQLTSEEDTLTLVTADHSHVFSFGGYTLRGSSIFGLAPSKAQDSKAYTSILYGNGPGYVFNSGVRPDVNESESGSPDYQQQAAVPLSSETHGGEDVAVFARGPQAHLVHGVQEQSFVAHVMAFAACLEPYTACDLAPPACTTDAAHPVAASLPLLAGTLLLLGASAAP
bIAP inh: blocks bovine intestinal alkaline phosphatase activity. purified bovine IAP, CDP-star luminescence, 30 min. AID 1019. 190,000 tested, under 10 active. inhibition, % at 20 µM;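 active = over 50% inhibition of intestinal alkaline phosphatase at 20 µM in the single-dose screen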
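Incubation: 30 min reaction at room temperature / Material: purified bovine intestinal alkaline phosphatase (IAP) enzyme / Input: enzyme at 1/65,000,000 dilution / Dosing: 20 µM single dose / Signal: CDP-star luminescence signal / Reagent: CDP-star chemiluminescent phosphatase substrate, 30 µM final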
hIAP act: increases human intestinal alkaline phosphatase activity; purified human IAP, CDP-Star luminescence, 30 min; hits give high values; 1 = vehicle-only enzyme, 0 = enzyme-free background; activation factor at 10 µM; 0.16% of 330,000 active; AID 2524;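 active = activation factor of the enzyme at least 2-fold when tested at 20 µM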
mIAP inh: mouse IAP inhibition; purified mouse IAP, CDP-Star luminescence, 30 min; inhibition, % at 10 µM; 0.2% of 330,000 active; AID 2806;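 active = inhibition of at least 40% at 10 µM in the primary screen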;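 also: plate controls were DMSO with enzyme for no effect and no enzyme wells for full effect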
hIAP act confirm: human IAP activation confirmation. shares compounds with hIAP act. purified IAP, CDP-Star luminescence, 30 min; hits give low values. activation (%Activity, negative = activation), % at 8.3 µM. 10% of 880 active. AID 434926;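 active = at least twofold enzyme activation in any of six single-dose repeats, which the averaged readout prints as negative percent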
The depositor's hits bear a star; . = no result shown.

SMILES	bIAP activator	mIAP activ	hIAP block	bIAP inh	hIAP act	mIAP inh	hIAP act confirm
CCC(CO)Oc1cc(NC(=O)c2ccc([N+](=O)[O-])cc2)c2ncn(C(C)C)c2c1 (configuration not stated)	.	0.96	0	.	1	4	.
COc1ccc(/C=C2/C(=O)N(c3ccccc3)N=C2C)cc1OC	.	0.95	-25	.	1.2	5	.
CCOc1ccc(CN2CCC(n3nccc3NC(=O)CCCc3ccccc3)CC2)cc1	.	2.2*	-217	.	3.2*	-120	1
O=C(Cc1ccc(Cl)c(Cl)c1)NNC(=S)NCC1CCCO1 (configuration not stated)	.	0.95	-107	.	2.1*	4	-98*
CCNC(=O)COC(=O)c1ccc(-c2nc3ccccc3s2)s1	1.1	1.1	-5	-10	1.1	-8	.
CCOC(=O)c1c(NC(=O)Cn2cc([N+](=O)[O-])cn2)sc2c1CCC2	1	0.93	36*	-4	0.65	7	-91*
CC(=O)Nc1ccc(C=NNc2ccc([N+](=O)[O-])cc2S(=O)(=O)Nc2ccccc2C(=O)O)cc1	.	0.68	11	.	0.89	32	.
CC(NC(=O)CN(C)S(=O)(=O)c1ccc(Br)s1)c1ccccc1 (configuration not stated)	.	1	3	.	0.97	-2	.
Cc1cccc(NC(=O)c2cc(-c3cc(Cl)ccc3O)n[nH]2)c1	.	1.2	-103	.	2*	-18	-4
Cc1nnc(NC(=O)Nc2cccc(Cl)c2)s1	0.9	0.98	-13	6	1.1	2	.
Cc1cccc(C(=O)OCN2C(=O)c3ccccc3C2=O)c1[N+](=O)[O-]	.	0.97	42*	.	0.58	3	10
COc1ccc(C(=O)NC(=S)Nc2nc(-c3ccc(OC)c(Br)c3)cs2)cc1Br	.	0.84	38*	.	0.62	16	1
CSCC(C)N1CCC(Oc2cccc(C(=O)NCc3ccccn3)c2)CC1 (configuration not stated)	.	1	5	.	0.95	0	.
Clc1ccc(/C=N/Nc2ncnc3nc[nH]c23)cc1	.	1	-123	.	2.2*	-1	.
CCC(CC)NC(=O)c1ccc2nc[nH]c2c1	0.9	0.87	-15	11	1.1	13	.
Cc1ccc(C(=O)OCC(=O)Nc2nc(-c3ccccc3)cs2)cc1NC(=O)c1ccco1	1	1	-2	0	1	-5	.
CCN(C(=O)COC(=O)c1ccccc1OCc1ccc(Cl)cc1)C1CCS(=O)(=O)C1 (configuration not stated)	.	1.1	14	.	0.86	-8	.
COCCN(C(=O)C1CCCO1)c1c(N)n(CC(C)C)c(=O)[nH]c1=O (configuration not stated)	.	0.83	1	.	0.99	16	.
Cc1ccc(NC2=NC3(CCCC3)N=C(N)N2)c(C)c1	1.1	1	-7	-10	1.1	-3	.
COc1ccc(CN2CCC(n3nccc3NC(=O)CCc3ccccc3)CC2)c(C)c1C	.	2.1*	-131	.	2.3*	-105	8
CCOC(=O)CSc1nc2c(c(=O)[nH]c(=O)n2C)n1CCc1ccccc1	0.9	1.1	-11	10	1.1	-10	.
Cn1c(C(=O)N2CCCC(C(=O)NCc3cccs3)C2)cc2sccc21 (configuration not stated)	1	0.96	38*	5	0.62	4	-50
CC(C)=CCc1c(O)ccc(C2COc3c(CC=C(C)C)c(O)cc(O)c3C2=O)c1O (configuration not stated)	.	0.86	-11	.	1.1	14	.
Nc1cccc(CP(=O)(c2ccccc2)c2ccccc2)c1	.	1	2	.	0.98	-3	.
CC[C@]12c3[nH]c4cc(CCC(=O)N(C)C)ccc4c3CCN1C(=O)[C@@H](CC(=O)NCCCOC)C[C@@H]2C(=O)N1CCN(C(=O)c2ccco2)CC1	.	0.96	.	.	.	4	.
SMILES	bIAP activator	mIAP activ	hIAP block	bIAP inh	hIAP act	mIAP inh	hIAP act confirm
COc1cc(/C=C2\SC(=S)N(Nc3ccccc3)C2=O)ccc1O	1	0.59	40*	-4	0.6	41*	8
COc1ccccc1NC(=S)NCc1ccc(Cl)cc1	.	1.1	15	.	0.85	-14	.
COc1ccc(S(=O)(=O)N2CCOCC2)cc1NC(=O)CSc1nnc(C2CC2)n1C	.	1	-6	.	1.1	-3	.
CCOc1cc(/C=N/NC(=O)C(=O)N/N=C/c2ccc(O)c(OCC)c2)ccc1O	.	0.82	38*	.	0.62	18	-48*
Cc1ccc(S(=O)(=O)NNC(=O)C(O)(c2ccccc2)c2ccccc2)cc1	0.7	0.9	7	34	0.93	10	.
COc1ccc(N2CCN(CCNC(=O)CCC(=O)NNc3nc4ccccc4c4nc(C)nn34)CC2)cc1	.	0.9	-145	.	2.5*	10	-24
O=C1c2ccccc2S(=O)(=O)c2cc(N3CCC(C(=O)N4CCCCC4)CC3)ccc21	.	1	19	.	0.81	-2	.
COc1ccccc1NC(=O)/C(=C\c1cccs1)NC(=O)c1ccco1	.	1	15	.	0.85	-2	.
CN1CCN(S(=O)(=O)c2cccc(C(=O)NC3(C)CCS(=O)(=O)C3)c2)CC1 (configuration not stated)	.	1.1	-11	.	1.1	-5	.
COCCn1cnnc1SCC(=O)Nc1sc2c(c1C#N)CCC2	.	0.96	-10	.	1.1	4	.
O=C(/C=C/c1ccc(O)c(O)c1)OCCc1ccccc1	.	0.85	29	.	0.71	15	.
NS(=O)(=O)c1ccc(NC(=O)c2cc(-c3ccccc3O)n[nH]2)cc1	.	0.77	-103	.	2*	23	8
O=C(O)c1cc(NC(=O)c2cccc(C(=O)Nc3cc(C(=O)O)cc(C(=O)O)c3)c2)cc(C(=O)O)c1	.	1	-11	.	1.1	-2	.
C=CCN1C(=O)/C(=C\C=C2\N(C)c3ccccc3C2(C)C)SC1=S	0.9	0.61	46*	14	0.54	38	-267*
CCOc1cc(C=O)ccc1OCc1cc(=O)n2cc(C)ccc2n1	0.9	1	-6	14	1.1	-2	.
COc1ccc(C(=O)NCc2nnc(SCC(=O)c3ccc(F)cc3)n2C)cc1OC	.	0.97	-16	.	1.2	3	.
OC1(c2cccs2)CN(c2ccc(Br)cc2)C2=[N+]1CCCS2 (configuration not stated)	.	0.95	-180	.	2.8*	5	18
S=C(NCCc1ccccc1)Nc1ccccc1Cl	1.1	0.98	4	-14	0.96	2	.
Cc1ccc(N(CC(O)CN2C(=O)NC(C)(C)C2=O)S(=O)(=O)c2ccc(C)cc2)cc1 (configuration not stated)	.	1	7	.	0.93	-4	.
O=C(N/N=C/c1c(F)cccc1Cl)c1cc(C2CC2)[nH]n1	.	1	-105	.	2*	-1	38
CC(C)c1ccc(/C=N/NC(=O)c2ccc(-n3cnnn3)cc2)cc1	.	0.98	8	.	0.92	2	.
COCc1cc(=O)[nH]c(Nc2nc3ccc(C)cc3o2)n1	1.2	0.98	-108	-23	2.1*	2	-22
